According to ChEMBL document CHEMBL1156239, “Synthesis, anticonvulsant and antimicrobial activities of some new 2-acetylnaphthalene derivatives” (Bioorg Med Chem, 2010):
Values after ≈ are worked out from the molar mass of the structure shown. Active and inactive are the calls of the source. The calls are words filed in the database; no cut-off is given here.

Experiments:
Staphylococcus aureus = experiment: Antibacterial activity against Staphylococcus aureus ATCC 25923 after 24 hrs by broth microdilution method; assay type: functional; conditions: ATCC 25923, 24 h
Method in brief: (§1)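 Broth microdilution in Mueller Hinton broth; compound stocks in DMSO, diluted into test medium. Plates incubated at 35 °C and read visually after 24 h. MIC taken as lowest concentration preventing visible growth. Ampicillin reference.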

Enterococcus faecalis = experiment: Antibacterial activity against Enterococcus faecalis ATCC 29212 after 24 hrs by broth microdilution method; assay type: functional; conditions: ATCC 29212, 24 h; method in brief: as §1
Escherichia coli = experiment: Antibacterial activity against Escherichia coli ATCC 25922 after 24 hrs by broth microdilution method; assay type: functional; conditions: ATCC 25922, 24 h; method in brief: as §1
Pseudomonas aeruginosa = experiment: Antibacterial activity against Pseudomonas aeruginosa ATCC 27853 after 24 hrs by broth microdilution method; assay type: functional; conditions: ATCC 27853, 24 h; method in brief: as §1
Pichia kudriavzevii = experiment: Antifungal activity against Candida krusei ATCC 6258 after 48 hrs by broth microdilution method; assay type: functional; conditions: ATCC 6258, 48 h
Candida parapsilosis = experiment: Antifungal activity against Candida parapsilosis ATCC 22019 after 48 hrs by broth microdilution method; assay type: functional; conditions: Lodderomyces parapsilosis, ATCC 22019, 48 h
Mus musculus [1] = experiment: Anticonvulsant activity in CF1 mouse assessed as inhibition of maximal electroshock-induced seizures at 30 mg/kg, ip after 0.5 hrs; assay type: functional, organism-based; set-up: dose 30 mg/kg
Method in brief: (§2)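 Male albino CF#1 mice (18–25.5 g), compound suspended in 0.5% methylcellulose, given ip 0.5 h or 4 h before test. Eyes treated with 0.5% tetracaine HCl in saline; corneal-type MES at 60 Hz, 50 mA for 0.2 s; protection scored as animals protected/tested.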

Mus musculus [2] = experiment: Anticonvulsant activity in CF1 mouse assessed as inhibition of maximal electroshock-induced seizures at 100 mg/kg, ip after 0.5 hrs; assay type: functional, organism-based; set-up: dose 100 mg/kg; method in brief: as §2
Mus musculus [3] = experiment: Anticonvulsant activity in CF1 mouse assessed as inhibition of maximal electroshock-induced seizures at 300 mg/kg, ip after 0.5 hrs; assay type: functional, organism-based; set-up: dose 300 mg/kg; method in brief: as §2
Mus musculus [4] = experiment: Anticonvulsant activity in CF1 mouse assessed as inhibition of maximal electroshock-induced seizures at 30 mg/kg, ip after 4 hrs; assay type: functional, organism-based; set-up: dose 30 mg/kg; method in brief: as §2
Mus musculus [5] = experiment: Neurotoxicity in CF1 mouse at 30 mg/kg, ip after 0.5 hrs by rotarod test; assay type: toxicity, organism-based; set-up: dose 30 mg/kg, route intraperitoneal; conditions: in vivo
Method in brief: (§3)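 Male albino CF#1 mice (18–25.5 g) dosed ip with compound suspended in 0.5% methylcellulose, 0.5 h or 4 h before testing; neurotoxicity assessed by rotarod, scored as number toxic/number tested.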

Mus musculus [6] = experiment: Neurotoxicity in CF1 mouse at 100 mg/kg, ip after 0.5 hrs by rotarod test; assay type: toxicity, organism-based; set-up: dose 100 mg/kg, route intraperitoneal; conditions: in vivo; method in brief: as §3
Mus musculus [7] = experiment: Neurotoxicity in CF1 mouse assessed as hyperactivity at 300 mg/kg, ip after 0.5 hrs by rotarod test; assay type: toxicity, organism-based; set-up: dose 300 mg/kg, route intraperitoneal; conditions: in vivo
Mus musculus [8] = experiment: Neurotoxicity in CF1 mouse at 30 mg/kg, ip after 4 hrs by rotarod test; assay type: toxicity, organism-based; set-up: dose 30 mg/kg, route intraperitoneal; conditions: in vivo; method in brief: as §3
Mus musculus [9] = experiment: Neurotoxicity in CF1 mouse at 100 mg/kg, ip after 4 hrs by rotarod test; assay type: toxicity, organism-based; set-up: dose 100 mg/kg, route intraperitoneal; conditions: in vivo; method in brief: as §3
Mus musculus [10] = experiment: Neurotoxicity in CF1 mouse at 300 mg/kg, ip after 4 hrs by rotarod test; assay type: toxicity, organism-based; set-up: dose 300 mg/kg, route intraperitoneal; conditions: in vivo; method in brief: as §3
Mus musculus [11] = experiment: Neurotoxicity in CF1 mouse assessed as ability to grasp rotarod at 300 mg/kg, ip after 4 hrs by rotarod test; assay type: toxicity, organism-based; set-up: dose 300 mg/kg, route intraperitoneal; conditions: in vivo
Method in brief: (§4)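 Male albino CF#1 mice (18–25.5 g), free access to food and water except during testing, under NINDS Anticonvulsant Screening Program procedures. Compounds were suspended in 0.5% methylcellulose and given ip. Neurotoxicity was scored by rotarod 0.5 h and 4 h after dosing, at screening doses of 30, 100 or 300 mg/kg. Results are reported as affected/tested animals.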

Mus musculus [12] = experiment: Neurotoxicity in CF1 mouse assessed as mortality at 300 mg/kg, ip after 4 hrs by rotarod test; assay type: toxicity, organism-based; set-up: dose 300 mg/kg, route intraperitoneal; conditions: in vivo; method in brief: as §4
Mus musculus [13] = experiment: Anticonvulsant activity in CF1 mouse assessed as inhibition of maximal electroshock-induced seizures at 100 mg/kg, ip after 4 hrs; assay type: functional, organism-based; set-up: dose 100 mg/kg; method in brief: as §2
Mus musculus [14] = experiment: Anticonvulsant activity in CF1 mouse assessed as inhibition of maximal electroshock-induced seizures at 300 mg/kg, ip after 4 hrs; assay type: functional, organism-based; set-up: dose 300 mg/kg; method in brief: as §2
Mus musculus [15] = experiment: Neurotoxicity in CF1 mouse at 300 mg/kg, ip after 0.5 hrs by rotarod test; assay type: toxicity, organism-based; set-up: dose 300 mg/kg, route intraperitoneal; conditions: in vivo; method in brief: as §3
Mus musculus [16] = experiment: Anticonvulsant activity in CF1 mouse assessed as inhibition of maximal electroshock-induced […] seizures at 300 mg/kg, ip after 0.5 hrs; assay type: functional, organism-based; set-up: dose 300 mg/kg; method in brief: as §2
Mus musculus [17] = experiment: Neurotoxicity in CF1 mouse assessed as ability to grasp rotarod at 300 mg/kg, ip after 0.5 hrs by rotarod test; assay type: toxicity, organism-based; set-up: dose 300 mg/kg, route intraperitoneal; conditions: in vivo; method in brief: as §3

SMILES | MIC (Staphylococcus aureus) [µg/mL] | MIC (Enterococcus faecalis) [µg/mL] | MIC (Escherichia coli) [µg/mL] | MIC (Pseudomonas aeruginosa) [µg/mL] | MIC (Pichia kudriavzevii) [µg/mL] | MIC (Candida parapsilosis) [µg/mL] | inhibition (Mus musculus [1]) | inhibition (Mus musculus [2]) | inhibition (Mus musculus [3]) | inhibition (Mus musculus [4]) | Activity (Mus musculus [5]) | Activity (Mus musculus [6]) | Activity (Mus musculus [8]) | Activity (Mus musculus [9]) | Activity (Mus musculus [10]) | inhibition (Mus musculus [13]) | inhibition (Mus musculus [14]) | Activity (Mus musculus [15]) | further results
CCCCC(=O)OC(Cn1ccnc1)c1ccc2ccccc2c1 (centres undefined) | 8 (≈ 24.8 µM) | 32 (≈ 99.3 µM) | > 1020 | > 1020 | 128 (≈ 397 µM) | 128 (≈ 397 µM) | Active | Active | Active | inactive | Non-toxic | Non-toxic | Non-toxic | Non-toxic | Toxic |  |  |  | Activity (Mus musculus [7]): Toxic; Activity (Mus musculus [11]): Toxic; Activity (Mus musculus [12]): Toxic
CCCCC(=O)OC(C)c1ccc2ccccc2c1 (centres undefined) |  |  |  |  |  |  | inactive | inactive | inactive | inactive | Non-toxic | Non-toxic | Non-toxic | Non-toxic | Non-toxic | inactive | inactive | Non-toxic | 
CC1(C)S[C@@H]2[C@H](NC(=O)[C@H](N)c3ccccc3)C(=O)N2[C@H]1C(=O)O [AMPICILLIN] | 1 (≈ 2.86 µM) | 2 (≈ 5.72 µM) | 8 (≈ 22.9 µM) |  |  |  |  |  |  |  |  |  |  |  |  |  |  |  | 
O=C(OC(Cn1ccnc1)c1ccc2ccccc2c1)c1ccc(Cl)cc1 (centres undefined) | 32 (≈ 84.9 µM) | 128 (≈ 340 µM) | 1020 (≈ 2720 µM) | 1020 (≈ 2720 µM) | 512 (≈ 1360 µM) | 512 (≈ 1360 µM) | inactive | inactive | Active | inactive | Non-toxic | Non-toxic | Non-toxic | Non-toxic | Non-toxic | inactive | inactive |  | 
CCCC(=O)OC(Cn1ccnc1)c1ccc2ccccc2c1 (centres undefined) | 8 (≈ 25.9 µM) | 128 (≈ 415 µM) | > 1020 | > 1020 | 256 (≈ 830 µM) | 64 (≈ 208 µM) | inactive | Active |  | inactive | Non-toxic |  | Non-toxic | Non-toxic | Non-toxic | inactive | Active |  | inhibition (Mus musculus [16]): Active; Activity (Mus musculus [17]): Toxic
C/C(=N\CCCC(=O)O)c1ccc2ccccc2c1O |  |  |  |  |  |  | inactive | inactive | inactive | inactive | Non-toxic | Non-toxic | Non-toxic | Non-toxic | Non-toxic | inactive | inactive | Toxic | 
